Reference: publication PMC8992017 (Journal of medicinal chemistry, 2019)

Key:
NF-κB [1] = assay: NF-κB activation in THP1-Blue NF-κB reporter cells; type: cell-based; details: for NF-κB activity (in words): compound 5 μM + LPS, compared with compound 1
Summary of the method: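 THP1-Blue NF-κB cells at 10^5/well in RPMI with 10% FBS, pen/strep and Normocin. Test compound (1 mM DMSO stock) was diluted into LPS medium, giving final 5 μM compound ([…]), with LPS co-added. After 20 h, supernatant SEAP was measured colorimetrically with QuantiBlue at 630 nm. Two-point normalized: reference sulfonamide + LPS = 200%, LPS alone = 100%; mean ± SEM.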

ISRE [2] = assay: ISRE activity in ISRE-bla THP-1 reporter cells; type: cell-based; details: for ISRE activity (in words): compound 5 μM + IFN-α, compared with compound 1
Summary of the method: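 ISRE-bla THP-1 cells at 5×10^4/well in RPMI with 10% dialyzed FBS, 0.1 mM non-essential amino acids, 1 mM pyruvate and pen/strep. Test compound (1 mM DMSO stock) was diluted in IFN-α medium, giving final 5 μM compound ([…]) and final 100 U/mL IFN-α. Incubation 16 h, then CCF4-AM FRET substrate 3 h at RT in the dark. Excitation 405 nm; background-subtracted 465/535 nm emission ratio. Two-point normalized: reference sulfonamide + IFN-α = 200%, IFN-α alone = 100%; mean ± SEM.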

[3] = test system: C57BL/6 (wild-type, WT) mice; type: in vivo; details: for systemic toxicity, as indicated by behavior change or weight loss (in words): mice co-immunized with MPLA, ovalbumin and compound; for OVA-specific IgG antibody titers versus MPLA alone (in words): mice, n=8 per group, intramuscular, ovalbumin 20 μg/animal + MPLA + compound, days 0 and 21
Summary of the method: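 Female/male not stated; C57BL/6 wild-type mice aged 7–9 weeks, 8 per group. Test compound mixed with ovalbumin (20 μg/animal) and MPLA and injected into the gastrocnemius muscle on days 0 and 21. Mice then bled, and serum OVA-specific IgG titres measured by ELISA. Data given as mean ± SEM.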

NF-κB [4] = details: compound alone, without LPS; cited from earlier work
ISRE [5] = details: compound alone, without IFN-α; cited from earlier work
[6] = Stability of compound in DMSO stock and in assay media; type: physicochemical

| SMILES | NF-κB activity (in words) (NF-κB [1]) | ISRE activity (in words) (ISRE [2]) | other results |
| --- | --- | --- | --- |
| CCOc1ccc(S(=O)(=O)Nc2cc(OC)c(Cl)cc2OC)cc1 [Compound 1, N-(4-chloro-2,5-dimethoxyphenyl)-4-ethoxybenzenesulfonamide] | – | – | mean SEAP response in NF-κB assay (NF-κB [1]; compound 1 + LPS, raw value used for normalization, mean ± SEM): 3.44 ± 0.08 µg/mL; mean emission ratio in ISRE assay (ISRE [2]; compound 1 + IFN-α, raw value used for normalization, mean ± SEM): 1.88 ± 0.04 µg/mL; systemic toxicity, as indicated by behavior change or weight loss (in words) [3]: without demonstrable systemic toxicity; OVA-specific IgG antibody titers versus MPLA alone (in words) [3]: statistically significant increases; NF-κB activity when tested alone (in words) (NF-κB [4]): did not possess any NF-κB or ISRE activity; ISRE activity when tested alone (in words) (ISRE [5]): did not possess any NF-κB or ISRE activity |
| CCOc1ccc(S(=O)(=O)N(C)c2cc(OC)c(Cl)cc2OC)cc1 [Compound 33, N-(4-chloro-2,5-dimethoxyphenyl)-4-ethoxy-N-methylbenzenesulfonamide] | – | – | systemic toxicity, as indicated by behavior change or weight loss (in words) [3]: without demonstrable systemic toxicity; OVA-specific IgG antibody titers versus MPLA alone (in words) [3]: statistically significant increases |
| C#CCCCN(c1cc(OC)c(Cl)cc1OC)S(=O)(=O)c1ccc(OCC)cc1 [Compound 44, N-(4-chloro-2,5-dimethoxyphenyl)-4-ethoxy-N-(pent-4-yn-1-yl)benzenesulfonamide] | retained activity almost equivalent to that of compound 1 | retained activity almost equivalent to that of compound 1 | – |
| C#CCOCCOCCOCCN(c1cc(OC)c(Cl)cc1OC)S(=O)(=O)c1ccc(OCC)cc1 [Compound 45, N-(4-chloro-2,5-dimethoxyphenyl)-4-ethoxy-N-(2-(2-(2-(prop-2-yn-1yloxy)ethoxy)ethoxy)ethyl)benzenesulfonamide] | too long to retain activity | too long to retain activity | – |
| CCOc1ccc(S(=O)(=O)N(Cc2ccccc2)c2cc(OC)c(Cl)cc2OC)cc1 [Compound 46, N-benzyl-N-(4-chloro-2,5-dimethoxyphenyl)-4-ethoxybenzenesulfonamide] | potent analogs | potent analogs | – |
| CCOc1ccc(S(=O)(=O)N(CCc2ccccc2)c2cc(OC)c(Cl)cc2OC)cc1 [Compound 47, N-(4-chloro-2,5-dimethoxyphenyl)-4-ethoxy-N-phenethylbenzenesulfonamide] | potent analogs | potent analogs | – |
| CCOc1ccc(S(=O)(=O)N(C(C)=O)c2cc(OC)c(Cl)cc2OC)cc1 [Compound 48, N-(4-chloro-2,5-dimethoxyphenyl)-N-((4-ethoxyphenyl)sulfonyl)acetamide] | – | active | stability of stock in DMSO (in words) [6]: stable |
| CCOC(=O)CN(c1cc(OC)c(Cl)cc1OC)S(=O)(=O)c1ccc(OCC)cc1 [Compound 49, Ethyl N-(4-chloro-2,5-dimethoxyphenyl)-N-((4-ethoxyphenyl)sulfonyl)glycinate] | retained dual NF-κB and ISRE activities | retained dual NF-κB and ISRE activities | – |
| CCOC(=O)CCCN(c1cc(OC)c(Cl)cc1OC)S(=O)(=O)c1ccc(OCC)cc1 [Compound 50, Ethyl 4-((N-(4-chloro-2,5-dimethoxyphenyl)-4-ethoxyphenyl)sulfonamido)butanoate] | retained dual NF-κB and ISRE activities | retained dual NF-κB and ISRE activities | – |
| CCOc1ccc(S(=O)(=O)N(CCCO)c2cc(OC)c(Cl)cc2OC)cc1 [Compound 51, N-(4-chloro-2,5-dimethoxyphenyl)-4-ethoxy-N-(3-hydroxypropyl)benzenesulfonamide] | retained activity in both the assays | retained activity in both the assays | – |
| CCOc1ccc(S(=O)(=O)N(CCCNC(=O)OC(C)(C)C)c2cc(OC)c(Cl)cc2OC)cc1 [Compound 52, tert-Butyl (3-((N-(4-chloro-2,5-dimethoxyphenyl)-4-ethoxyphenyl)sulfonamido)propyl)carbamate] | reduction in activity | reduction in activity | – |
| CCOc1ccc(S(=O)(=O)N(CCCC(=O)O)c2cc(OC)c(Cl)cc2OC)cc1 [Compound 53, 4-((N-(4-chloro-2,5-dimethoxyphenyl)-4-ethoxyphenyl)sulfonamido)butanoic acid] | retaining the NF-κB activity | reduction in ISRE activity | – |
| CCNC(=O)CCCN(c1cc(OC)c(Cl)cc1OC)S(=O)(=O)c1ccc(OCC)cc1 [Compound 54, 4-((N-(4-chloro-2,5-dimethoxyphenyl)-4-ethoxyphenyl)sulfonamido)-N-ethylbutanamide] | retaining the NF-κB activity | reduction in ISRE activity | – |
| CCOc1ccc(S(=O)(=O)N(CCCN)c2cc(OC)c(Cl)cc2OC)cc1.Cl [Compound 55, N-(3-aminopropyl)-N-(4-chloro-2,5-dimethoxyphenyl)-4-ethoxybenzenesulfonamide hydrochloride] | recovered | recovered | – |
| CCOc1ccc(S(=O)(=O)N(CCCNC(=O)CCCCCNC(=O)c2ccc3c(c2)C(=O)OC32c3ccc(O)cc3Oc3cc(O)ccc32)c2cc(OC)c(Cl)cc2OC)cc1 [Compound 56, N-(6-((3-((N-(4-chloro-2,5-dimethoxyphenyl)-4-ethoxyphenyl)sulfonamido)propyl)amino)-6-oxohexyl)-3’,6’-dihydroxy-3-oxo-3H-spiro[isobenzofuran-1,9’-xanthene]-5-carboxamide] | completely inactive | completely inactive | – |
| CCOc1ccc(S(=O)(=O)N(CCCNC(=O)CCCC[C@H]2SC[C@H]3NC(=O)N[C@H]32)c2cc(OC)c(Cl)cc2OC)cc1 [Compound 58, N-(3-((N-(4-chloro-2,5-dimethoxyphenyl)-4-ethoxyphenyl)sulfonamido)propyl)-5-((3aR,4R,6aS)-2-oxohexahydro-1H-thieno[3,4-d]imidazol-4-yl)pentanamide] | equipotent to compound 1 | equipotent to compound 1 | – |
| CCOc1ccc(S(=O)(=O)Nc2cc(OC)c(N=[N+]=[N-])cc2OC)cc1 [Compound 59, N-(4-azido-2,5-dimethoxyphenyl)-4-ethoxybenzenesulfonamide] | potent | potent | – |
| COc1ccc(S(=O)(=O)Nc2cc(OC)c(Cl)cc2OC)cc1N [Compound 60, 3-Amino-N-(4-chloro-2,5-dimethoxyphenyl)-4-methoxybenzenesulfonamide] | resurgence of activity | resurgence of activity | – |
| C#CCN(c1cc(OC)c(N=[N+]=[N-])cc1OC)S(=O)(=O)c1ccc(OCC)cc1 [Compound 62, N-(4-azido-2,5-dimethoxyphenyl)-4-ethoxy-N-(prop-2-yn-1-yl)benzenesulfonamide] | very potent | very potent | – |
| CCOc1ccc(S(=O)(=O)N(CCCNC(=O)CCCC[C@H]2SC[C@H]3NC(=O)N[C@H]32)c2cc(OC)c(N=[N+]=[N-])cc2OC)cc1 [Compound 64, N-(3-((N-(4-azido-2,5-dimethoxyphenyl)-4-ethoxyphenyl)sulfonamido)propyl)-5((3aR,4R,6aS)-2-oxohexahydro-1H-thieno[3,4-d]imidazol-4-yl)pentanamide] | relatively weak activity | relatively weak activity | – |
